Test [1] deals with Hepacivirus hominis. The experiment in a line: Inhibition of HCV NS5B polymerase assessed as chain termination of RNA synthesis.
Test [2] deals with RNA-directed RNA polymerase (Hepacivirus hominis, UniProt O39930, S282T). The experiment in a line: Inhibition of HCV NS5B polymerase S282T mutant assessed as blocking of full length RNA product formation by single-nucleotide incorporation assay. The method in brief: (§1)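 Run 30 min with 3 μM each NTP, competing nucleotide 300 nM. Full-length product was resolved on urea gels and quantified by phosphorimager. IC50 came from a four-parameter logistic fit, three independent experiments. The ratio is S282T IC50 over wild-type IC50.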

The subject of test [3] is Hepacivirus hominis. The experiment in a line: Ratio of IC50 for HCV NS5B polymerase S282T mutant to IC50 for HCV NS5B polymerase by single-nucleotide incorporation assay. In short, it runs like this:
as §1

Test [4] is described as follows: Inhibition of HCV NS5B polymerase assessed as blocking of full length RNA product formation by single-nucleotide incorporation assay. On the set-up: species or system Hepacivirus hominis. In short, it runs like this:
as §1

The IC50 is the point on the concentration scale where inhibition reaches its midpoint.

The source made the active and inactive calls. The rule behind the calls is not given here.

Chain of RNA-directed RNA polymerase (O39930 entry or part of it S282T): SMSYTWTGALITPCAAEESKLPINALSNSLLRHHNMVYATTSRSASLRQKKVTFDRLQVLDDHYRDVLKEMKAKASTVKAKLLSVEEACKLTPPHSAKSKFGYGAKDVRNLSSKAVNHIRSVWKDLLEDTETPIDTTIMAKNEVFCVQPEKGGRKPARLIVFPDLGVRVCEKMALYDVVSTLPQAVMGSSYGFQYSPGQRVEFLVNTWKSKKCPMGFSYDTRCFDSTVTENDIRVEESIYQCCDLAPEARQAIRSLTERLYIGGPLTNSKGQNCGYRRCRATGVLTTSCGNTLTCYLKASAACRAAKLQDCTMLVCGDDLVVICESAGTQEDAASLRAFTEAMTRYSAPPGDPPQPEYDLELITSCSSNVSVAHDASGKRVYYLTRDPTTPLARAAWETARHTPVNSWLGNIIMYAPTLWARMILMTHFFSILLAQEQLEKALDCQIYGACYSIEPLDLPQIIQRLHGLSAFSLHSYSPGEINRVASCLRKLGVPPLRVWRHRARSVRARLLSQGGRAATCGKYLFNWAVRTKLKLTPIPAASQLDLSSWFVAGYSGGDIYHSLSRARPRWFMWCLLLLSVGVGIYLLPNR

For `Nc1ccn([C@@H]2O[C@H](COP(=O)(O)OP(=O)(O)OP(=O)(O)O)C[C@H]2O)c(=O)n1`, the outcome in the test on Hepacivirus hominis [1] was Active. Also, the IC50 was 0.77 µM in test [2] and 0.46 µM in test [4]. In addition, the Ratio IC50 with Hepacivirus hominis [3] is 1.7.
Consider `Nc1nc2c(ncn2[C@@H]2O[C@H](COP(=O)(O)OP(=O)(O)OP(=O)(O)O)C[C@H]2O)c(=O)[nH]1`, for which, in the test on Hepacivirus hominis [1], the outcome was Active.
With `Nc1ncnc2c1ncn2[C@@H]1O[C@H](COP(=O)(O)OP(=O)(O)OP(=O)(O)O)C[C@H]1O`, the result with Hepacivirus hominis [1] was Active. The figures for the half-inhibitory concentration (IC50) in test [2] and in test [4] were 8.8 µM and 4.4 µM, respectively. Also, the Ratio IC50 with Hepacivirus hominis [3] turned out to be 2.
For the compound `C[C@@]1(O)[C@H](O)[C@@H](COP(=O)(O)OP(=O)(O)OP(=O)(O)O)O[C@H]1n1ccc(N)nc1=O` [2'-C-METHYLCYTIDINE TRIPHOSPHATE], the IC50 in test [2] is 60 µM; in test [4], 6.3 µM. In addition, in the test with Hepacivirus hominis [3], the Ratio IC50 came to 9.5.
Turning to `C[C@@]1(O)[C@H](O)[C@@H](COP(=O)(O)OP(=O)(O)OP(=O)(O)O)O[C@H]1n1cnc2c(N)ncnc21`, the IC50 in test [2] was above 100 µM; in test [4] it was 4.2 µM. In the test with Hepacivirus hominis [3], the Ratio IC50 is above 24.
In the case of `O=c1ccn([C@@H]2O[C@H](COP(=O)(O)OP(=O)(O)OP(=O)(O)O)C[C@H]2O)c(=O)[nH]1`, the outcome in the test on Hepacivirus hominis [1] was Active.

The values above are taken from ChEMBL document CHEMBL1155141, “Pyrophosphorolytic excision of nonobligate chain terminators by hepatitis C virus NS5B polymerase” (Antimicrob Agents Chemother, 2007).
